# Diaphorase inh – diaphorase inhibition or chemical oxidation counter-screen; diaphorase resazurin-to-resorufin fluorescence, NADH, 16 min; bacterial (C. kluyveri) enzyme, not human; inhibition, % at 20 µM; 190,000 compounds, 0.69% hits; AID 1217;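 active means primary screen inhibition at 20 µM above a set limit, cut at about 50% in these data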;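 further: plate controls were DMSO with full reaction for no effect and wells lacking NADH for full effect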
#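 Benchmarks: positive control wells lacking NADH, neutral wells with DMSO only. System: bacterial diaphorase enzyme (C. kluyveri). Input: 0.14 U/mL diaphorase, enzyme working solution. Detection: resorufin fluorescence, excitation 544 nm, emission 590 nm. Times: 16-min room-temperature incubation before reading.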
# Cl transport mod – modulates chloride dependent transport by human KCC2; B-score of Tl+ flux slope (higher = more flux/activation; lower = inhibition) at 10 µM; 190,000 compounds, 2.2% hits; KCC2 cells, thallium flux FluoZin-2 fluorescence; Q9H2X9;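 active means thallium flux slope and its plate-corrected score both differing from the plate sample mean at a set confidence after two filtering rounds, in either direction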;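 further: slope of fluorescence scaled to starting intensity during 10 to 20 s after thallium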
# WT yeast gro inh – growth inhibition of WT yeast, mitochondrial fusion screen. mitochondrial fusion phenotypic screen, WT strain. inhibition, % at 10 µM. 190,000 compounds, 2.1% hits; in the data active means inhibition above about 58%; tested in S. cerevisiae
# ROMK mod – human ROMK K+ channel modulation, primary screen; Tet-inducible ROMK, thallium flux fluorescence; actives lie on both sides; B-score at 10 µM; 130,000 compounds, 2% hits; AID 1918;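 active means signal ratio slope over the read window, or its plate-corrected B-score, at least 3 SD from the plate mean, either direction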;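 further: B-score of the F/F0 ratio slope over 7 to 12 s after thallium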
# Target sequence (P48048 whole entry, looked up): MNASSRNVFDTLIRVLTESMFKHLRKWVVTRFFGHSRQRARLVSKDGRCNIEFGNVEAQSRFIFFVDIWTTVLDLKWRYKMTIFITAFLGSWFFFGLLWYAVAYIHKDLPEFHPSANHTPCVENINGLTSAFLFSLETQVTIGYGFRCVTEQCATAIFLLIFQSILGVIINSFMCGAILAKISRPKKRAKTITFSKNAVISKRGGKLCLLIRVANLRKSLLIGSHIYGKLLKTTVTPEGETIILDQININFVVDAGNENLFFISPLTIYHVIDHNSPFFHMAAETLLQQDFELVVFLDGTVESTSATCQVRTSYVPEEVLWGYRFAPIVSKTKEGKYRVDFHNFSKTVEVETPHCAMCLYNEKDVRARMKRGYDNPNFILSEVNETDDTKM
# Diaph act CS – counter-screen for diaphorase-based assays: diaphorase activators and chemical reducers | AID 1229 | 190,000 compounds, 0.005% hits | activation factor at 20 µM | Diaphorase/resazurin coupled assay, resorufin fluorescence, 16 min; active compounds read high; 1 = vehicle wells, 0 = NADH-free wells;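 active means diaphorase activity raised at least twofold by the compound at 20 µM; inactive means activation factor below 2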
#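 Test system: Clostridium kluyveri diaphorase, purified enzyme; input: enzyme 0.07 U/mL final; buffer or medium: 50 mM HEPES pH 7.4 with 4.542 mM MgCl2, 0.005% Tween 20; also added: 0.114 mM NADH and 0.1 mM resazurin, final amounts; schedule: 16 min enzyme reaction, ambient temperature; technique: fluorescence of resorufin, 544 nm excitation, 590 nm emission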
# Lmaj promast – reduces viability of Leishmania major promastigotes; inhibition, % at 10 µM; 200,000 compounds, 9% hits; resazurin fluorescence viability; in the data active means inhibition above about 50%;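 further: promastigotes grown with compound for 44 hours at 28 °C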
# L major 1uM – L. major promastigote growth inhibition, 1 uM repeat; shares compounds with Lmaj promast; resazurin fluorescence, 48 h; inhibition, % at 1 µM; 1,100 compounds, 13% hits;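 active means inhibition above about 50% in both repeat tests, limit read from the data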
# Numbers without * were called inactive; i = inactive; nt = no result shown. Rows were chosen to be rich in hits. Some 12% of all compounds tested hit in one or more screens of this group.
SMILES,Diaphorase inh,Cl transport mod,WT yeast gro inh,ROMK mod,Diaph act CS,Lmaj promast,L major 1uM
O=C(CCc1nnc(-c2ccsc2)o1)N1CCc2c(Cl)cccc2C1,13,nt,-12,0.0088,0.9,-5,nt
Cc1ccc(NC(=O)CSc2nnc(-c3cnccn3)n2-c2ccccc2)cc1,17,0.55,1,nt,0.8,-5,nt
COC(=O)c1nc(NC(C)=O)n[nH]1,8,nt,10,0.19,0.9,-5,nt
O=c1oc2ccccc2cc1-c1csc(Cc2nc(-c3ccc(Br)cc3)cs2)n1,3,nt,12,nt,1,1,nt
COc1ccc(O[C@H]2C=C[C@@H](c3ccccc3)O[C@@H]2CO/N=C(\C)CCN2CCCCc3nc(C)c(C)cc32)cc1,-4,0.6,60*,-1.1,1,84*,16
C=CCSC1=NN2CCS(=O)(=O)N=C2S1,-3,1.7,-14,0.29,1,100*,-8
O=C(CC1C(=O)NCCN1C(=S)Nc1ccccc1)Nc1ccc2c(c1)OCCO2 (centres undefined),8,nt,-8,nt,0.9,-2,nt
CCNC(=O)OCCC12CC3CC(CC(C3)C1)C2,14,0.28,-1,0.44,0.9,86*,-11
COc1c(C)cc(Br)cc1C(=O)Nc1ccc(S(N)(=O)=O)cc1,2,0.16,2,-0.19,1,1,nt
Cc1nn(-c2ccccc2)c(N)c1C(O)(C(F)(F)F)C(F)(F)F,0,1.4,7,0.11,1,98*,-1
COCCn1c(=O)[nH]c2cc(C(=O)NCCN3CCN(c4cccc(Cl)c4)CC3)ccc2c1=O,5,-0.7,14,0.94,1,2,nt
COc1ccc(Cl)cc1/C=C(\C#N)C(N)=O,nt,-0.017,0,nt,nt,20,nt
CN1CCN(c2nc(N3CCN(c4ccccc4)CC3)ncc2F)CC1,9,-0.24,4,-1.5,0.9,65*,-11
COC(=O)c1ccc(CSc2nnc(CS(=O)Cc3ccc(Br)cc3)n2-c2ccccc2)cc1 (centres undefined),23,-1.6,23,-1.7,0.8,2,nt
NNc1nc(-c2ccccc2)cc(-c2ccccc2)n1,0,nt,70*,-1.1,1,91*,-22
COc1ccccc1C1CC(c2c(-c3ccccc3)c3cc(Cl)ccc3[nH]c2=O)=NN1S(C)(=O)=O (centres undefined),22,0.28,-17,nt,0.8,65*,0
CCOC(=O)N1CCN(c2c(F)cc3[nH]c(=S)[nH]c3c2Br)CC1,15,1.3,7,nt,0.9,51*,-14
COc1ccc(NC(=O)COC(=O)c2ccc(S(=O)(=O)N(C)c3ccccc3OC)cc2)c(OC)c1,2,nt,-9,-0.11,1,99*,-6
CNCCCN1c2ccccc2CCc2ccccc21,-10,0.14,-1,nt,1.1,82*,-1
CCN=C1SC(C(=O)Nc2ccccc2)CC(=O)N1CC (centres undefined),-4,nt,-6,0.039,1,-4,nt
CCOc1ccc(Br)cc1S(=O)(=O)Nc1ccccc1N1CCOCC1,27,nt,13,-0.89,0.7,100*,23
Cc1c(NC(=O)OC(C)C)sc(=S)n1C,7,0.22,-7,nt,0.9,97*,10
COc1ccc(C(N)CCc2ccc(C)o2)cc1 (centres undefined),3,1.2,26,-1.5,1,54*,-15
CCOC(=O)CNC(=O)C1Cc2ccccc2CN1S(=O)(=O)c1cccs1 (centres undefined),17,0.17,-5,nt,0.8,-3,nt
COc1nsnc1NS(=O)(=O)c1ccc(NC(=S)NC(=O)c2cccnc2)cc1,-7,-0.028,-4,1,1.1,-4,nt
SMILES,Diaphorase inh,Cl transport mod,WT yeast gro inh,ROMK mod,Diaph act CS,Lmaj promast,L major 1uM
Cc1ccc(/C=C\c2nccc3c2[nH]c2ccccc23)cc1,26,1.6,59,-1.1,0.7,68*,21
CCCCSc1nc(N)c(NC(=O)c2ccco2)c(=O)[nH]1,7,nt,17,nt,0.9,-8,nt
C=CCNC(=O)C1CC(=O)N(c2ccc(OCC(=O)NCc3ccccc3)cc2)C1 (centres undefined),11,-0.16,-7,nt,0.9,-9,nt
Brc1cc2c(cc1Br)OCCOCCOCCOCCO2,3,1.3,-14,-0.28,1,-7,nt
NC(=O)c1cccnc1Nc1ccccc1Cl,-3,-0.24,16,nt,1,0,nt
Cn1c(=O)c2nc(-c3ccccc3)oc2c2ccccc21,35,-2.7,12,nt,0.7,92*,72*
COc1ccccc1CO/N=C/c1cccn1-c1nccc(N(C)C)c1C#N,27,-0.33,-39,0.16,0.7,71*,-13
COc1ccc(NC(=O)N2CCN(S(C)(=O)=O)CC2)c(OC)c1,12,0.21,8,-0.27,0.9,-4,nt
Cc1[nH]c2c(ccc3ccccc32)c1C1C(CCN)C1(C)C (centres undefined),-8,1.7,35,-0.7,1.1,100*,-21
Cc1ccccc1-c1cc2c(nn1)-c1ccccc1C2=O,65*,nt,55,1.6,0.4,93*,-13
CCN(CC)C(=O)n1cnc(-c2ccccc2)c1-c1ccccc1,8,0.0057,8,nt,0.9,69*,-12
CCOC(=O)C1=C(CS(=O)(=O)c2ccc(F)c(C)c2)NC(=O)NC1c1ccc(O)c(O)c1 (centres undefined),33,-0.7,4,nt,0.7,-4,nt
Cc1ccc(-n2nnnc2C(Cl)c2nnnn2-c2ccc(C)cc2)cc1,35,-0.18,74*,nt,0.6,99*,32
Cc1cc(C)c(/C=N/n2c(C)cc(C)c(C#N)c2=O)c(C)c1,15,1.6,23,0.23,0.8,73*,20
Cc1[nH]c2ccccc2c1C(=O)Cn1c(=O)oc2ccccc21,22,0.26,6,-0.67,0.8,-15,nt
CN(c1ccc(O)cc1)c1nc(-c2ccccc2)cs1,31,-1.7,64,-1.3,0.7,89*,-5
CCCc1nc(NCc2ccccn2)c2nnn(Cc3ccccc3F)c2n1,11,-0.93,0,nt,0.9,5,nt
CC1CN(CCCCOc2cccc(Oc3ccccc3)c2)CC(C)O1 (centres undefined),15,-0.019,47,-0.25,0.8,-4,nt
N#Cc1ccc(Oc2ccc(-c3nc4ccccc4nc3-c3ccccc3)cc2)cc1C#N,2,0.33,-4,nt,1,93*,1
C(=N\Nc1nc2ccccc2[nH]1)/c1ccccn1,-4,0.011,67*,0.31,1,100*,-8
CCN1C(=O)N(c2cccc3ccccc23)C(C)=CC1(C)C,12,1.2,-21,nt,0.9,51*,6
O=C(CCCN1C(=O)/C(=C\c2cccs2)SC1=S)NNC(=O)c1cccnc1,-3,1.3,-8,0.18,1,-6,nt
Cc1c(C(=O)NCC2COc3ccccc3O2)oc2ccc(S(=O)(=O)N3CC(C)CC(C)C3)cc12 (centres undefined),13,nt,-2,-0.67,0.9,59*,6
Cc1cc2nc(SCCOC(=O)Nc3ccccc3)nc(C)c2cc1C,21,0.37,12,nt,0.8,66*,-14

# High-throughput results from PubChem.
